Key:
Rattus norvegicus [1] = assay: (§1) Percentage fall in systolic blood pressure after 3 hours at 50 mg/kg given perorally; assay type: functional, Artery; settings: route oral
Procedure, shortened: (§2)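 Male Okamoto-Aoki SHR, four per group, with a concurrent vehicle control group. Oral dosing in water (0.1 mL/10 g) on two consecutive mornings. After the day-2 dose, rats were restrained in a 30 °C chamber. Tail-cuff systolic pressure was taken at 1-4 h from four traces per rat. Result is % decrease versus control mean, by 1-tailed t test, p ≤ 0.05.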

Rattus norvegicus [2] = assay: (§3) Percentage fall in systolic blood pressure after 2 hours at 50 mg/kg given perorally; assay type: functional, Artery; settings: route oral; procedure, shortened: as §2
Rattus norvegicus [3] = assay: (§4) Percentage fall in systolic blood pressure after 4 hours at 50 mg/kg given perorally; assay type: functional, organism-based; set-up: dose 50 mg/kg; settings: Artery; procedure, shortened: as §2
Rattus norvegicus [4] = assay: (§5) Percentage fall in systolic blood pressure after 1 hr at 50 mg/kg given perorally; assay type: functional, Artery; settings: route oral; procedure, shortened: as §2
Rattus norvegicus [5] = assay: as §4; assay type: functional, Artery; settings: route oral; procedure, shortened: as §2
Rattus norvegicus [6] = assay: Percentage fall in systolic blood pressure after 3 hours at 12.5 mg/kg given perorally; assay type: functional, Artery; settings: route oral; procedure, shortened: as §2
Rattus norvegicus [7] = assay: (§6) Percentage fall in systolic blood pressure after 4 hours at 12.5 mg/kg given perorally; assay type: functional, Artery; settings: route oral; procedure, shortened: as §2
Rattus norvegicus [8] = assay: Percentage fall in systolic blood pressure after 2 hours at 12.5 mg/kg given perorally; assay type: functional, Artery; settings: route oral; procedure, shortened: as §2
Rattus norvegicus [9] = assay: (§7) Percentage fall in systolic blood pressure after 1 hr at 12.5 mg/kg given perorally; assay type: functional, Artery; settings: route oral; procedure, shortened: as §2
Rattus norvegicus [10] = assay: as §6; assay type: functional, organism-based; set-up: dose 12.5 mg/kg; settings: Artery; procedure, shortened: as §2
Rattus norvegicus [11] = assay: as §7; assay type: functional, organism-based; set-up: dose 12.5 mg/kg; settings: Artery
Procedure, shortened: (§8)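 Male Okamoto-Aoki spontaneously hypertensive rats, trained, in groups of four matched for mean systolic pressure; five treated groups and one vehicle control run concurrently. Oral dosing in water (solution or suspension, 0.1 mL/10 g) on two consecutive mornings. On day 2, rats were restrained at 30.0 ± 1.0 °C and tail-cuff systolic pressure recorded at 1–4 h; percent fall versus control, 1-tail t test, p ≤ 0.05.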

Rattus norvegicus [12] = assay: Percentage fall in systolic blood pressure after 3 hr at 12.5 mg/kg given perorally; assay type: functional, organism-based; set-up: dose 12.5 mg/kg; settings: Artery; procedure, shortened: as §8
Rattus norvegicus [13] = assay: Percentage fall in systolic blood pressure after 2 hr at 12.5 mg/kg given perorally; assay type: functional, organism-based; set-up: dose 12.5 mg/kg; settings: Artery; procedure, shortened: as §8
Rattus norvegicus [14] = assay: Percentage fall in systolic blood pressure after 4 hr at 12.5 mg/kg given perorally; assay type: functional, organism-based; set-up: dose 12.5 mg/kg; settings: Artery; procedure, shortened: as §8
Rattus norvegicus [15] = assay: as §3; assay type: functional, organism-based; set-up: dose 50 mg/kg; settings: Artery; procedure, shortened: as §2
Rattus norvegicus [16] = assay: as §1; assay type: functional, organism-based; set-up: dose 50 mg/kg; settings: Artery; procedure, shortened: as §2
Rattus norvegicus [17] = assay: as §5; assay type: functional, organism-based; set-up: dose 50 mg/kg; settings: Artery; procedure, shortened: as §8
Rattus norvegicus [18] = assay: Percentage fall in systolic blood pressure after 1 hr at 25 mg/kg given perorally; assay type: functional, Artery; settings: route oral; procedure, shortened: as §8
Rattus norvegicus [19] = assay: Percentage fall in systolic blood pressure after 2 hours at 25 mg/kg given perorally; assay type: functional, Artery; settings: route oral; procedure, shortened: as §8
Rattus norvegicus [20] = assay: Percentage fall in systolic blood pressure after 3 hours at 25 mg/kg given perorally; assay type: functional, Artery; settings: route oral; procedure, shortened: as §8
Rattus norvegicus [21] = assay: Percentage fall in systolic blood pressure after 4 hours at 25 mg/kg given perorally; assay type: functional, Artery; settings: route oral; procedure, shortened: as §8

Compound | Decrease in SBP (Rattus norvegicus [1]) [%] | Decrease in SBP (Rattus norvegicus [2]) [%] | Decrease in SBP (Rattus norvegicus [3]) | Decrease in SBP (Rattus norvegicus [4]) [%] | Decrease in SBP (Rattus norvegicus [5]) [%] | Decrease in SBP (Rattus norvegicus [16]) | other results
COC1(CNC(=O)c2ccccc2)CCN(CCc2c[nH]c3ccccc23)CC1 | 22 | 28 | Not significant | 30 | – | – | –
CCC1NC(=O)COC12CCN(CC(O)C1COc3ccccc3O1)CC2 (stereo unspecified) | 36 | 44 | – | 40 | 26 | – | –
CC1OC2(CCN(CCc3c[nH]c4ccccc34)CC2)CNC1=O (stereo unspecified) | 21 | 36 | – | 30 | 26 | – | –
CN1CC2(CCN(CCc3c[nH]c4ccccc34)CC2)OCC1=O | 34 | 44 | – | 50 | 26 | – | Decrease in SBP (Rattus norvegicus [6]): 20%; Decrease in SBP (Rattus norvegicus [7]): 17%; Decrease in SBP (Rattus norvegicus [8]): 19%; Decrease in SBP (Rattus norvegicus [9]): 25%
CC1NC(=O)COC12CCN(CCc1c[nH]c3ccccc13)CC2 (stereo unspecified) | 41 | 48 | – | 56 | 50 | – | Decrease in SBP (Rattus norvegicus [6]): 24%; Decrease in SBP (Rattus norvegicus [8]): 36%; Decrease in SBP (Rattus norvegicus [9]): 24%; Decrease in SBP (Rattus norvegicus [10]): Not significant
CCN1CC2(CCN(CCc3c[nH]c4ccccc34)CC2)OCC1=O | 28 | 33 | – | 55 | 42 | – | Decrease in SBP (Rattus norvegicus [6]): 30%; Decrease in SBP (Rattus norvegicus [7]): 21%; Decrease in SBP (Rattus norvegicus [8]): 33%; Decrease in SBP (Rattus norvegicus [9]): 22%
O=C1COC2(CCN(CCCOc3ccccc3)CC2)CN1 | – | – | – | – | – | – | Decrease in SBP (Rattus norvegicus [11]): Not significant; Decrease in SBP (Rattus norvegicus [12]): Not significant; Decrease in SBP (Rattus norvegicus [13]): Not significant; Decrease in SBP (Rattus norvegicus [14]): Not significant
CN1CC2(CCN(CC(O)C3COc4ccccc4O3)CC2)OCC1=O (stereo in doubt; 61) | – | – | – | – | – | – | Decrease in SBP (Rattus norvegicus [12]): Not significant
CCN1C(=O)COC2(CCN(CCc3c[nH]c4ccccc34)CC2)C1C (stereo unspecified) | – | – | Not significant | 20 | – | Not significant | Decrease in SBP (Rattus norvegicus [15]): Not significant
CC1N(C)C(=O)COC12CCN(CCc1c[nH]c3ccccc13)CC2 (stereo unspecified) | – | 22 | Not significant | 29 | – | Not significant | –
COCC(=O)NCC1CCN(CCc2c[nH]c3ccccc23)CC1 | 13 | 18 | – | 20 | 26 | – | –
O=C1COC2(CCN(CCc3c[nH]c4ccccc34)CC2)C(c2ccccc2)N1 (stereo unspecified) | – | 19 | Not significant | 21 | – | Not significant | –
CCC1N(C)C(=O)COC12CCN(CCc1c[nH]c3ccccc13)CC2 (stereo unspecified) | – | – | Not significant | – | – | Not significant | Decrease in SBP (Rattus norvegicus [15]): Not significant; Decrease in SBP (Rattus norvegicus [17]): Not significant
O=C1COC2(CCN(CCc3c[nH]c4ccccc34)CC2)CN1Cc1ccccc1 | – | – | Not significant | 18 | – | Not significant | Decrease in SBP (Rattus norvegicus [15]): Not significant
CCN1CC2(CCN(CCCC(=O)c3ccc(F)cc3)CC2)OCC1=O | – | – | – | – | – | – | Decrease in SBP (Rattus norvegicus [18]): 35%; Decrease in SBP (Rattus norvegicus [19]): 31%; Decrease in SBP (Rattus norvegicus [20]): 27%; Decrease in SBP (Rattus norvegicus [21]): 13%
CCC1OC2(CCN(CCc3c[nH]c4ccccc34)CC2)CN(C)C1=O (stereo unspecified) | – | – | Not significant | 16 | – | Not significant | Decrease in SBP (Rattus norvegicus [15]): Not significant
COc1cc2c(cc1OC)[C@@H]1C[C@@]3(CCN1CC2)CN(C)C(=O)CO3 | – | – | Not significant | – | – | Not significant | Decrease in SBP (Rattus norvegicus [15]): Not significant; Decrease in SBP (Rattus norvegicus [17]): Not significant
O=C1COC2(CCN(C3CCc4ccccc4C3)CC2)CN1 (stereo unspecified) | 23 | 24 | – | 28 | 20 | – | –
